≈ marks a conversion by molar mass, not a printed value. Like-named read-outs stand apart in the source and are kept apart here.
How the values were obtained:
[1] = Stability/reactivity toward glutathione; type: physicochemical
[2] = Aqueous solubility
[3] = system: BJeLR (expressing HRAS^G12V); conditions: for increase in activity compared to 2a: BJeLR
[4] = system: BJeH-LT (isogenic to BJeLR without HRAS^G12V); test: Cell viability counterscreen in isogenic BJeH-LT cells; type: cell-based; conditions: read-out: IC50 BJeH-LT
Outline: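 IC50 measured in BJeH-LT cells, the isogenic partner of BJeLR lacking mutant HRAS; each reported value is the mean of experiments run in triplicate.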

[5] = system: BJeLR (expressing HRAS^G12V); test: cells; conditions: read-out: IC50 BJeLR
[6] = system: DRD (expressing HRAS^G12V with alternative oncogenic constructs); test: Cell viability in DRD cells; type: cell-based
[7] = system: BJeLR (expressing HRAS^G12V); conditions: cited from earlier work

SMILES	activity in the cell assays (in words) [3]	IC50 [4]	IC50 [5]	also measured
COc1ccc(N(C(=O)CCl)C(C(=O)NCCc2ccccc2)c2cccs2)cc1Cl (stereo not shown) [Compound 1a]				GSH adduct observed ([1]; 48 hours incubation in PBS/DMSO (1/2) at room temperature, GSH 5 mM): 20%; time in which formation of the GSH adduct was observed ([1]; base (triethylamine) added): 1 h; solubility [2]: < 1 µM
COc1ccc(N(C(=O)CCl)C(C(=O)NCCc2ccccc2)c2nc(C)cs2)cc1Cl (stereo not shown) [Compound 1k]	inactive			
COc1ccc(N(C(=O)CCl)C(C(=O)NCS(=O)(=O)c2ccc(C)cc2)c2cccs2)cc1Cl (stereo not shown) [Compound 1q]				solubility [2]: 16 µM (≈ 8.66 µg/mL)
COc1ccc(N(C(=O)CCl)C(C(=O)NCn2nnc3ccccc32)c2cccs2)cc1Cl (stereo not shown) [Compound 1r]				aqueous solubility (in words) ([2]; compared to 1a): did not improve solubility
O=C(c1n[nH]cc1[N+](=O)[O-])N1CCN(C(c2ccccc2)c2ccccc2)CC1 [Compound 2h]		> 20 µg/mL	> 20 µg/mL	
Cn1cc([N+](=O)[O-])c(C(=O)N2CCN(C(c3ccccc3)c3ccccc3)CC2)n1 [Compound 2i]		> 20 µg/mL	> 20 µg/mL	
Cn1ncc([N+](=O)[O-])c1C(=O)N1CCN(C(c2ccccc2)c2ccccc2)CC1 [Compound 2j]		> 20 µg/mL	> 20 µg/mL	
O=C(c1cc([N+](=O)[O-])ccn1)N1CCN(C(c2ccccc2)c2ccccc2)CC1 [Compound 2k]	weak inhibitor			
Cc1ccc(C(=O)N2CCN(C(c3ccccc3)c3ccccc3)CC2)c([N+](=O)[O-])c1 [Compound 2l]	inactive	> 20 µg/mL	> 20 µg/mL	
O=C(c1ccc([N+](=O)[O-])o1)N1CCN(C(c2ccccc2)c2ccccc2)CC1 [Compound 2m]	inactive		> 20 µg/mL	
Cc1onc(C(=O)N2CCOCC2)c1[N+](=O)[O-] [Compound 2n]	inactive	> 20 µg/mL	> 20 µg/mL	
Cc1onc(C(=O)NCc2ccc(F)cc2)c1[N+](=O)[O-] [Compound 2o]	inactive	> 20 µg/mL	> 20 µg/mL	
CCC(=O)N1CCN(C(=O)c2noc(C)c2[N+](=O)[O-])CC1 [Compound 2p]	inactive	> 20 µg/mL	> 20 µg/mL	
COc1ccccc1N1CCN(C(=O)c2noc(C)c2[N+](=O)[O-])CC1 [Compound 2q]	inactive	> 20 µg/mL	> 20 µg/mL	
Cc1onc(C(=O)N2CCN(Cc3ccccc3)CC2)c1[N+](=O)[O-] [Compound 2r]	eliminate activity	> 20 µg/mL	> 20 µg/mL	
Cc1onc(C(=O)NCCNC(c2ccccc2)c2ccccc2)c1[N+](=O)[O-] [Compound 2t]		> 20 µg/mL		
Cc1onc(C(=O)N2CCN(C(c3ccccn3)c3ccccn3)CC2)c1[N+](=O)[O-] [Compound 2u]	inactive	> 20 µg/mL	> 20 µg/mL	
Cc1onc(C(=O)N2CCN(C(c3ccncc3)c3ccncc3)CC2)c1[N+](=O)[O-] [Compound 2v]	inactive	> 20 µg/mL	> 20 µg/mL	
Cc1onc(C(=O)N2CCN(C(c3ccc(F)cc3)c3ccc(F)cc3)CC2)c1[N+](=O)[O-] [Compound 2w]				increase in activity compared to 2a [3]: 5 fold
Cc1onc(C(=O)N2CCN(C(c3ccc(Cl)cc3)c3ccc(Cl)cc3)CC2)c1[N+](=O)[O-] [Compound 2y]				selectivity for the DRD vs the BJeH cell line ([6]; DRD (HRAS^G12V) vs BJeH (non expressing HRAS^G12V)): 6 fold; increase in activity compared to the hit compound 2a ([6]; DRD cell line): 16 fold; increase in activity compared to 2a [3]: 14 fold
COC(=O)c1ccc(C2c3[nH]c4ccccc4c3C[C@@H](C(=O)OC)N2C(=O)CCl)cc1 (stereo partly shown) [RSL3]				selectivity vs BJeH-LT ([7]; BJeLR vs BJeH-LT): approximately 8 fold; IC50 ([7]; read-out: IC50 in BJeLR, BJeLR): 100 nM

— publication PMC3528973 (Bioorganic & medicinal chemistry letters, 2011)
